Active and inactive are the calls of the source. The rule behind the calls is not given here.
Key:
HL-60 [1] = assay: Cell cycle arrest in human HL60 cells assessed as accumulation at G2 phase at 40 uM after 24 hrs by propidium iodide staining-based FACS flow cytometric analysis (reference value: 1%); type: functional
How it was run: (§1)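 HL-60 cells seeded at 0.44 × 10^6/mL and exposed to 10, 20, 30 or 40 μM for 24 h. Cells were pelleted at 400g, washed in ice-cold PBS and fixed overnight in ice-cold 70% ethanol at 4 °C. They were treated with RNase (0.2 mg/mL) for 1 h at 37 °C, then stained with PI (10 μg/mL) for 30 min in the dark. Flow cytometry collected 10 000 events (FL2-A vs FL2-W). Sub-G0, G1, S and G2 fractions were fitted by modelling software.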

HL-60 [2] = assay: Cell cycle arrest in human HL60 cells assessed as accumulation at S phase at 40 uM after 24 hrs by propidium iodide staining-based FACS flow cytometric analysis (reference value: 54%); type: functional; how it was run: as §1
HL-60 [3] = assay: Cell cycle arrest in human HL60 cells assessed as accumulation at G1 phase at 40 uM after 24 hrs by propidium iodide staining-based FACS flow cytometric analysis (reference value: 45%); type: functional; how it was run: as §1
HL-60 [4] = assay: Cell cycle arrest in human HL60 cells assessed as accumulation at G2 phase at 30 uM after 24 hrs by propidium iodide staining-based FACS flow cytometric analysis (reference value: 1%); type: functional; how it was run: as §1
HL-60 [5] = assay: Cell cycle arrest in human HL60 cells assessed as accumulation at sub-G0 phase at 40 uM after 24 hrs by propidium iodide staining-based FACS flow cytometric analysis (reference value: 3%); type: functional; how it was run: as §1
HL-60 [6] = assay: Cell cycle arrest in human HL60 cells assessed as accumulation at S phase at 30 uM after 24 hrs by propidium iodide staining-based FACS flow cytometric analysis (reference value: 54%); type: functional; how it was run: as §1
HL-60 [7] = assay: Cell cycle arrest in human HL60 cells assessed as accumulation at G1 phase at 30 uM after 24 hrs by propidium iodide staining-based FACS flow cytometric analysis (reference value: 45%); type: functional; how it was run: as §1
HL-60 [8] = assay: Cell cycle arrest in human HL60 cells assessed as accumulation at sub-G0 phase at 30 uM after 24 hrs by propidium iodide staining-based FACS flow cytometric analysis (reference value: 3%); type: functional; how it was run: as §1
HL-60 [9] = assay: Cell cycle arrest in human HL60 cells assessed as accumulation at G2 phase at 20 uM after 24 hrs by propidium iodide staining-based FACS flow cytometric analysis (reference value: 1%); type: functional; how it was run: as §1
HL-60 [10] = assay: Cell cycle arrest in human HL60 cells assessed as accumulation at S phase at 20 uM after 24 hrs by propidium iodide staining-based FACS flow cytometric analysis (reference value: 54%); type: functional; how it was run: as §1
HL-60 [11] = assay: Cell cycle arrest in human HL60 cells assessed as accumulation at G1 phase at 20 uM after 24 hrs by propidium iodide staining-based FACS flow cytometric analysis (reference value: 45%); type: functional; how it was run: as §1
HL-60 [12] = assay: Cell cycle arrest in human HL60 cells assessed as accumulation at sub-G0 phase at 20 uM after 24 hrs by propidium iodide staining-based FACS flow cytometric analysis (reference value: 3%); type: functional; how it was run: as §1
HL-60 [13] = assay: Cell cycle arrest in human HL60 cells assessed as accumulation at G2 phase at 10 uM after 24 hrs by propidium iodide staining-based FACS flow cytometric analysis (reference value: 1%); type: functional; how it was run: as §1
HL-60 [14] = assay: Cell cycle arrest in human HL60 cells assessed as accumulation at S phase at 10 uM after 24 hrs by propidium iodide staining-based FACS flow cytometric analysis (reference value: 54%); type: functional; how it was run: as §1
HL-60 [15] = assay: Cell cycle arrest in human HL60 cells assessed as accumulation at G1 phase at 10 uM after 24 hrs by propidium iodide staining-based FACS flow cytometric analysis (reference value: 45%); type: functional; how it was run: as §1
HL-60 [16] = assay: Cell cycle arrest in human HL60 cells assessed as accumulation at sub-G0 phase at 10 uM after 24 hrs by propidium iodide staining-based FACS flow cytometric analysis (reference value: 3%); type: functional; how it was run: as §1
PC-3 = assay: Cytotoxicity against human PC3 cells after 48 hrs by MTT assay; type: functional, cell-based; conditions: PC-3, 48 h
How it was run: (§2)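 Cell lines from NCI, grown in RPMI1640 or MEM with 10% heat-inactivated FBS at 37 °C under 5% CO2. Seeded at 6000 cells/well overnight, then exposed to 1, 10, 30, 50 and 100 μM for 48 h. MTT (2.5 mg/mL) added for 3 h, formazan dissolved in DMSO, OD read at 540 nm (ref 620 nm). Growth taken as treated vs untreated absorbance, giving IC50.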

HL-60 [17] = assay: Cytotoxicity against human HL60 cells after 48 hrs by MTT assay; type: functional, cell-based; conditions: HL-60, 48 h; how it was run: as §2
MIA PaCa-2 = assay: Cytotoxicity against human MIAPaCa2 cells after 48 hrs by MTT assay; type: functional, cell-based; conditions: MIA PaCa-2, 48 h; how it was run: as §2
COLO 205 = assay: Cytotoxicity against human COLO205 cells after 48 hrs by MTT assay; type: functional, cell-based; conditions: COLO 205, 48 h; how it was run: as §2
HepG2 = assay: Cytotoxicity against human HepG2 cells after 48 hrs by MTT assay; type: functional, cell-based; conditions: HepG2, 48 h; how it was run: as §2
HL-60 [18] = assay: Induction of apoptosis in human HL60 cells assessed as formation of scattered apoptotic bodies at 20 to 40 uM after 24 hrs by fluorescence microscopic analysis; type: functional, cell-based
How it was run: (§3)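 After 24 h exposure, HL-60 cells were pelleted at 400g, washed twice in PBS and fixed in cold acetic acid–methanol (1:3) for 3 h on ice. They were spread on slides and dried overnight at room temperature. Staining used Hoechst 33258 (5 μg/mL in 0.45 M disodium phosphate/0.01 M citric acid/0.05% Tween 20) for 30 min at room temperature. Slides were mounted in PBS–glycerol and viewed by fluorescence microscopy at 30× for condensed nuclei and apoptotic bodies.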

HL-60 [19] = assay: Induction of apoptosis in human HL60 cells assessed as nuclear condensation at 20 to 40 uM after 24 hrs by fluorescence microscopic analysis; type: functional, cell-based; how it was run: as §3
HL-60 [20] = assay: Induction of apoptosis in human HL60 cells assessed as shrinkage of cell size at 20 to 40 uM after 24 hrs by fluorescence microscopic analysis; type: functional, cell-based; how it was run: as §3
HL-60 [21] = assay: Induction of apoptosis in human HL60 cells assessed as cell wall deformation at 20 to 40 uM after 24 hrs by fluorescence microscopic analysis; type: functional, cell-based; how it was run: as §3
HL-60 [22] = assay: Induction of apoptosis in human HL60 cells assessed as vesicle formation at 10 to 40 uM after 24 hrs by phase contrast microscopic analysis; type: functional, cell-based
How it was run: (§4)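 HL-60 cells were exposed to the test concentrations for 24 h. Unstained cells were then photographed under phase-contrast microscopy to assess cellular morphology.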

HL-60 [23] = assay: Induction of apoptosis in human HL60 cells assessed as blebbing of cell wall at 10 to 40 uM after 24 hrs by phase contrast microscopic analysis; type: functional, cell-based; how it was run: as §4
HL-60 [24] = assay: Cell cycle arrest in human HL60 cells assessed as accumulation at sub-G0 phase after 24 hrs by propidium iodide staining-based FACS flow cytometric analysis; type: functional
How it was run: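 HL-60 cells at 0.44 × 10^6/mL treated at 10, 20, 30 and 40 μM for 24 h. Collected at 400g, then fixed overnight in ice-cold 70% ethanol at 4 °C. RNase (0.2 mg/mL) at 37 °C for 1 h, then PI (10 μg/mL) for 30 min in the dark. Flow cytometry on 10 000 events, FL2-A vs FL2-W. Sub-G0 fraction taken as apoptotic.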

HL-60 [25] = assay: Induction of mitochondrial membrane potential loss in human HL60 cells at 40 uM after 24 hrs by rhodamine-123 staining-based FACS flow cytometric analysis (reference value: 5%); type: functional
HL-60 [26] = assay: Induction of mitochondrial membrane potential loss in human HL60 cells at 30 uM after 24 hrs by rhodamine-123 staining-based FACS flow cytometric analysis (reference value: 5%); type: functional
HL-60 [27] = assay: Induction of mitochondrial membrane potential loss in human HL60 cells at 20 uM after 24 hrs by rhodamine-123 staining-based FACS flow cytometric analysis (reference value: 5%); type: functional
HL-60 [28] = assay: Induction of mitochondrial membrane potential loss in human HL60 cells at 10 uM after 24 hrs by rhodamine-123 staining-based FACS flow cytometric analysis (reference value: 5%); type: functional

SMILES | Activity (HL-60 [1]) [%] | Activity (HL-60 [2]) [%] | Activity (HL-60 [3]) [%] | Activity (HL-60 [4]) [%] | Activity (HL-60 [5]) [%] | Activity (HL-60 [6]) [%] | Activity (HL-60 [7]) [%] | Activity (HL-60 [8]) [%] | Activity (HL-60 [9]) [%] | Activity (HL-60 [10]) [%] | Activity (HL-60 [11]) [%] | Activity (HL-60 [12]) [%] | Activity (HL-60 [13]) [%] | Activity (HL-60 [14]) [%] | Activity (HL-60 [15]) [%] | Activity (HL-60 [16]) [%] | IC50 (PC-3) [µM] | IC50 (HL-60 [17]) [µM] | IC50 (MIA PaCa-2) [µM] | IC50 (COLO 205) [µM] | also measured
CC(=O)c1c(O)c(C)c(O)c(Cc2c(O)c3c(c(C(=O)/C=C/c4ccccc4)c2O)OC(C)(C)C=C3)c1O [ROTTLERIN] | 4 | 63 | 33 | 12 | 84 | 46 | 42 | 80 | 12 | 31 | 58 | 64 | 7 | 26 | 67 | 19.6 | > 20 | 9 | 8 | > 20 | IC50 (HepG2): > 20 µM; Activity (HL-60 [18]): Active; Activity (HL-60 [19]): Active; Activity (HL-60 [20]): Active; Activity (HL-60 [21]): Active; Activity (HL-60 [22]): Active; Activity (HL-60 [23]): Active; Activity (HL-60 [24]): Dose-dependent effect; Activity (HL-60 [25]): 89%; Activity (HL-60 [26]): 61%; Activity (HL-60 [27]): 28%; Activity (HL-60 [28]): 18%
CC1(C)C=Cc2c(OCc3ccccc3)cc(O)c(C(=O)/C=C/c3ccccc3)c2O1 | 12 | 42 | 46 | 8 | 83 | 49 | 43 | 39 | 8 | 48 | 45 | 9 | 6 | 54 | 40 | 3 | > 20 | 15 | > 20 | > 20 | IC50 (HepG2): > 20 µM; Activity (HL-60 [18]): Active; Activity (HL-60 [19]): Active; Activity (HL-60 [20]): Active; Activity (HL-60 [21]): Active; Activity (HL-60 [22]): Active; Activity (HL-60 [23]): Active; Activity (HL-60 [25]): 68%; Activity (HL-60 [26]): 38%; Activity (HL-60 [27]): 23%; Activity (HL-60 [28]): 6%

Source: ChEMBL document CHEMBL2424563, “Semisynthesis of mallotus B from rottlerin: evaluation of cytotoxicity and apoptosis-inducing activity” (J Nat Prod, 2013)
